High-throughput results: PubChem BioAssay, The Scripps Research Institute Molecular Screening Center
Only some compounds are listed: those with a hit (about 3.1% of all), similar ones and a draw of the others.
CHO parental Ca – signal in parental CHO cells, OX1R antagonist counter-screen; parental CHO-K1, ATP-induced calcium, Fluo-8 fluorescence; inhibition, % at 5.6 µM; hit rate 0.63% among 330,000;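 active = inhibition above that plate's mean sample inhibition plus 3 SD, cut at about 26% in these data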;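 also: 0% = ATP-challenged DMSO wells and 100% = DMSO wells without ATP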
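test system = CHO parental line | reagent = ATP stimulus | measured by = intracellular calcium via Fluo-8 no-wash fluorescent dye | control set = ATP and no-ATP DMSO wells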
OX1R antag-1 – OX1R (human) antagonism | OX1R-expressing cells, FRET antagonist read-out | hit rate 1.8% among 330,000 | inhibition, % at 6.6 µM; in the data active = inhibition mostly above about 38%, no sharp cut-off; inactive = mostly below about 40%;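 also: 0% = agonist challenge alone and 100% = reference antagonist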
GPR7 antagonist – blocks human GPR7 receptor signaling. GPR7-expressing cells, fluorescence antagonist assay. inhibition, % at 4.4 µM. hit rate 1.1% among 290,000; in the data active = inhibition above about 16%, passing the limit was not always enough;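 also: cells stimulated with the agonist NPW; 0% = agonist with vehicle and 100% = vehicle without agonist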
GalR3 antagonist – antagonists of human GalR3 | HEK293 GalR3-CNG cAMP membrane potential fluorescence; galR3 body fused to GalR1 C-terminus | inhibition, % at 3 µM | O60755 | hit rate 0.44% among 360,000;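 active = inhibition above the screen-wide average plus 3 SD, cut at about 13% in these data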;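 also: forskolin and galanin both at EC90 stimulate the cells; cAMP rise reported by CNG channel membrane potential dye signal; 0% = forskolin plus galanin with DMSO and 100% = forskolin alone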
Target sequence (O60755 1-299 limits assumed): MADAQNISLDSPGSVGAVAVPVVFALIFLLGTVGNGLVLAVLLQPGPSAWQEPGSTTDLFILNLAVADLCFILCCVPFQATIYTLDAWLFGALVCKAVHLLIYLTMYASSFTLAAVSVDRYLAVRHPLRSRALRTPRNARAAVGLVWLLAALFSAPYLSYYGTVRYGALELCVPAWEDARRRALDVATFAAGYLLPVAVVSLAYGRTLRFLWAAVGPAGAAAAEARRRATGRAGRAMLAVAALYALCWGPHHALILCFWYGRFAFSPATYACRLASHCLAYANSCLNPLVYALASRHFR
OX1R antag-2 – blocks the human orexin 1 receptor; CHO/OX1R cells, Fluo-8 calcium fluorescence, orexin A; O43613; inhibition, % at 5 µM; hit rate 0.43% among 330,000;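 active = inhibition above its plate's threshold, mean inhibition of all tested compounds on the plate plus 3 SD, cut at about 37% in these data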;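 also: 0% = orexin A challenge wells and 100% = SB-334867-A antagonist wells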
Numbers without * were called inactive; · = not tested or not shown.

SMILES	CHO parental Ca	OX1R antag-1	GPR7 antagonist	GalR3 antagonist	OX1R antag-2
COc1ccc([N+](=O)[O-])cc1NC(=O)CSCc1ccc(Br)cc1	3	29	0	-6	-14
CC(=O)Nc1cccc(OCc2cnc(Cl)s2)c1	7	2	20*	0	-9
O=C(C1CCCN(c2ncnc3c2nc2n3CCCCC2)C1)N1CCN(c2ccc(Cl)cc2)CC1 (stereo not given)	-11	6	14	-6	-19
COc1ccc(-c2csc(NC(=O)CSCc3c(C)noc3C)n2)cc1OC	-18	14	-13	1	-38
COc1cccc(/C=N/Nc2nnc(C)n2N)c1O	-1	71*	-4	-8	5
Cc1cc(OCc2cc(C(=O)N3CCC(Oc4cccnc4)CC3)no2)cc(C)c1Cl	56*	23	-4	-5	30
CSc1nnc2c(n1)OC(c1ccc(C(=O)O)cc1)N(C(C)=O)c1ccccc1-2 (stereo not given)	-5	50*	0	0	-3
c1ccc(CNc2nc(-c3cccs3)nc3ccccc23)nc1	-17	54*	-3	-9	-1
CCCS(=O)(=O)c1nc(S(=O)(=O)c2ccc(C)cc2)c(N2CCC(C(N)=O)CC2)s1	-9	19	-11	-3	-16
COC(=O)c1cc2c(c3c4cc(F)ccc4n(S(=O)(=O)c4ccccc4)c13)C(=O)N(Cc1ccc(N(C)C)cc1)C2	·	·	·	-5	·
CC(C)CCNC(=O)C1CC(c2ccc(C(F)(F)F)cc2)=NO1 (stereo not given)	52*	53	·	1	-4
CC(=O)Nc1ccc(-c2csc(NC(=O)c3ccc(C)o3)n2)cc1	-10	24	-18	-4	-8
CC(NCc1ccc(S(N)(=O)=O)cc1)C(=O)Nc1ccc([N+](=O)[O-])cc1Cl (stereo not given)	-3	66*	2	-3	-5
CCc1cccc2c(C(=O)COC(=O)/C=C/c3ccccc3OC)c[nH]c12	-14	63*	-7	-8	-5
Cc1ccc(N2C(=O)C3C4CCC(O4)C3C2=O)c(OC(F)F)c1 (stereo not given)	-6	4	·	-8	-6
CCCCNC(=O)N1CCC(CCC(=O)N(C)Cc2ccccc2)CC1	-18	8	-9	-11	-17
Nc1ccc(O)c([N+](=O)[O-])c1	5	49*	·	-1	-10
Cc1c(NC(=O)c2ccccc2N(C)S(=O)(=O)c2ccccc2)c(=O)n(-c2ccccc2)n1C	-11	41*	-5	0	-12
Cn1c(=O)c2c(nc(NN=C3CCCC3)n2C)n(C)c1=O	-11	48*	1	-7	-19
CCNC(=S)N1CCc2cc(OC)c(OC)cc2C1COc1ccccc1OC (stereo not given)	-18	9	-4	-2	-15
CCN(CC)C(=O)c1ncn2c1C(=O)N[C@H](C)C2	·	·	·	-4	·
Cc1nc2ccc(NC(=O)c3ccc4ccccc4n3)cc2s1	-17	65*	-8	-2	0
Cc1ccc(C(=O)NS(=O)(=O)c2ccc(N=NN(C)C)cc2)cc1	-8	8	-4	-5	-16
CCOC(=O)COn1c(=O)c(-c2ccc(OC)c(OC)c2)[n+]([O-])c2ccccc21	-17	51*	-12	-1	-40
CCN(Cc1nc(-c2cccc(C)c2)no1)C(=O)c1ccc2c(c1)OCO2	-21	14	12	-10	-6
SMILES	CHO parental Ca	OX1R antag-1	GPR7 antagonist	GalR3 antagonist	OX1R antag-2
O=C(O)C1OC1(c1ccccc1Cl)c1ccccc1Cl (stereo not given)	·	·	·	-5	·
COc1cc(CNC(=O)c2ccccc2NC(=O)C2=C(C)OCCS2)cc(OC)c1OC	-12	23	-18	3	-24
COc1cccc(C(C)(O)c2nc(-c3ccc(F)c(Cl)c3)cs2)c1 (stereo not given)	·	·	·	-6	·
Cc1ccc(S(=O)(=O)N2CCOCC2)cc1NC(=O)COC(=O)CCC(=O)c1cccs1	-4	9	19*	7	-14
O=C(Nc1ccc(Cl)cc1)Nc1cc([N+](=O)[O-])ccc1F	3	16	-6	1	14
Cc1ccc(CNc2ncnc3c2cnn3C2CCCCO2)cc1 (stereo not given)	·	·	·	-8	·
Cc1cccc(OCC(=O)NNc2c3ccccc3nc3ccccc23)c1	-8	41*	-10	-6	15
Cc1ccc(C)c(S(=O)(=O)N2CCCC2CNC(=O)C(=O)NCCc2ccco2)c1 (stereo not given)	-15	58*	·	-6	11
O=C(CCC(=O)N1CCN(S(=O)(=O)c2ccc([N+](=O)[O-])cc2)CC1)N1CCOCC1	-3	48*	·	-5	10
COC(=O)c1cc(S(=O)(=O)NCC2CCN(CCc3cccs3)CC2)cn1C	-26	11	-6	-1	-19
COc1ccc(CCn2c(=N)c(C(=O)NCC3CCCO3)cc3c(=O)n4ccccc4nc32)cc1OC (stereo not given)	-10	50*	-1	4	-20
CC(=O)N(C)c1ccc(OCC(O)Cn2c3ccc(Cl)cc3c3cc(Cl)ccc32)cc1 (stereo not given)	67*	17	3	-8	31
Cc1ccc(CCNC(=O)C2CCN(S(=O)(=O)N3CCOCC3)CC2)cc1	1	5	-14	-6	-6
COc1ccc(OC)c(CNn2c(-c3cccc(C)c3)nc3ccccc3c2=O)c1	-26	50*	-15	-7	6
CC(Sc1nnc(-c2ccccc2)c(-c2ccccc2)n1)C(=O)NCC1CCCO1 (stereo not given)	-30	16	·	-2	-37
Cc1cccc(C(=O)OCC(=O)N2CCCC2=O)c1O	-10	4	·	-4	12
c1ccc2nc3c(nc2c1)CCc1nonc1-3	-2	44*	-10	-4	7
O=C(N/N=C/c1ccc([N+](=O)[O-])o1)c1ccc(O)cc1	4	74*	-20	·	1
CC(C)(C)c1ccc(CSc2nnc(-c3ccccn3)n2Cc2ccco2)cc1	14	24	-7	-4	-3
COc1ccccc1CCNC(=O)C(=O)NCCC1CCCCN1S(=O)(=O)c1ccccc1 (stereo not given)	-31	60*	·	-6	-2
Oc1ccc(CCNc2ncnc3ccc(Cl)cc23)cc1	72*	86*	16	-5	43*
CCN(C(=O)CN1C(=O)NC2(CCc3ccccc32)C1=O)C1CCS(=O)(=O)C1 (stereo not given)	-5	3	·	-2	-4
O=C(CNC1CCCCC1)Nc1ccc(Cl)cc1	-11	2	-7	-5	-14
COc1ccccc1CCC(=O)Nc1ncc(C)s1	-7	-2	8	-12	-14
